Data set [1] addresses T1, Glutamate receptor 2 (Homo sapiens, UniProt P42262). Description: Positive allosteric modulation of human GluA2 AMPAR flip isomer expressed in Dox-inducible cells measured every 5 mins by BD calcium indicator dye based-fluorescence analysis in presence of glutamate. In kind it is cell-based.
For data set [2], the target named is T1, Glutamate receptor 2. Description: Positive allosteric modulation of human GluA2 AMPAR flip isomer expressed in Dox-inducible cells at 125 uM measured every 5 mins by BD calcium indicator dye based-fluorescence analysis in presence of glutamate. In kind it is cell-based.
The target of data set [3] is T2, Glutamate NMDA receptor; GRIN1/GRIN2A (Homo sapiens, UniProt Q05586+Q12879). Description: Positive allosteric modulation of GluN1/GluN2A NMDAR (unknown origin) expressed in Dox-inducible cells at 125 uM measured every 5 mins by BD calcium indicator dye based-fluorescence analysis in presence of glutamate/glycine. The data set is classed as cell-based. The gist of the method:
(§1)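 GluN2A-containing NMDAR cell line, harvested, seeded, doxycycline 2 µg/mL overnight with 500 µM ketamine for protection, then washed and loaded with calcium dye for 50 min. Compound added at 2x concentration in 2x EC30 Glu (EC30 set daily from Glu dose-response); saturating Gly throughout; fluorescence recorded over 5 min.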

The target in data set [4] is T2, Glutamate NMDA receptor; GRIN1/GRIN2A. Description: Positive allosteric modulation of GluN1/GluN2A NMDAR (unknown origin) expressed in Dox-inducible cells measured every 5 mins by BD calcium indicator dye based-fluorescence analysis in presence of glutamate/glycine. The data set is classed as cell-based. The gist of the method:
as §1

Data set [5] deals with T1, Glutamate receptor 2. Description: Positive allosteric modulation of human GluA2 AMPAR flop isomer expressed in Dox-inducible cells measured every 5 mins by BD calcium indicator dye based-fluorescence analysis in presence of glutamate. The data set is classed as cell-based.
In data set [6] the target is T1, Glutamate receptor 2. Description: Positive allosteric modulation of human GluA2 AMPAR flop isomer expressed in Dox-inducible cells at 125 uM measured every 5 mins by BD calcium indicator dye based-fluorescence analysis in presence of glutamate. In kind it is cell-based.
Another data set relates to human MDR1 (P-gp). Description: Efflux ratio of permeability from basolateral to apical over apical to basolateral side in MDCK cells expressing human MDR1. The data set is classed as ADME, cell-based, Canis lupus familiaris. To be noted: dog.

Here are results for 24 compounds from ChEMBL document CHEMBL3797125, “Discovery of GluN2A-Selective NMDA Receptor Positive Allosteric Modulators (PAMs): Tuning Deactivation Kinetics via Structure-Based Design” (J Med Chem, 2016).

A word on the EC50: it is the concentration at which the effect is half-maximal. The term efflux ratio denotes the permeability from basolateral to apical divided by that in the opposite direction, in the common usage.

T1 sequence (P42262 whole entry): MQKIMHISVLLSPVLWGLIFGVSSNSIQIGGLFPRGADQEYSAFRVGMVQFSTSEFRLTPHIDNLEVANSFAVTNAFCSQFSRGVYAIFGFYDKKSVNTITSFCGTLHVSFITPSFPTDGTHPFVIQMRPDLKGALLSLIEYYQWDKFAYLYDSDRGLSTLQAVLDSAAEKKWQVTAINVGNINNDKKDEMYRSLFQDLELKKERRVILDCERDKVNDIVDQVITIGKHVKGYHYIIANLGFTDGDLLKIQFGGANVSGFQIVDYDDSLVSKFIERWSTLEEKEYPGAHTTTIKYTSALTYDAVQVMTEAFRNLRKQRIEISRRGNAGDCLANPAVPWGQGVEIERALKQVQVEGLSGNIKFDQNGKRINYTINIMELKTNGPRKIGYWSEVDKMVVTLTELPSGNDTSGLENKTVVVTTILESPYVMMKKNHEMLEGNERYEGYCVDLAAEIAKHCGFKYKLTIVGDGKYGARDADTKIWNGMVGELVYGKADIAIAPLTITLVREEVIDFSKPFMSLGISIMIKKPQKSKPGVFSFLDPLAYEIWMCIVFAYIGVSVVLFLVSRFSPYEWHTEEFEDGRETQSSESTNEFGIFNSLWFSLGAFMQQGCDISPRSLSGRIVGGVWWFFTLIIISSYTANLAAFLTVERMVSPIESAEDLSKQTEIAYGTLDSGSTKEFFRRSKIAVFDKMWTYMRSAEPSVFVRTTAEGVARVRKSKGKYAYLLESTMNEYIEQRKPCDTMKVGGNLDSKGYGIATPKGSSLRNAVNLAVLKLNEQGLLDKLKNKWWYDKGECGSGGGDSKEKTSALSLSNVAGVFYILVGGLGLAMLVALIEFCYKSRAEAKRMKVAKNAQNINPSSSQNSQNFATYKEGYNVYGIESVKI

Regarding `CCN(Cc1cc(=O)n2c(-c3cccnc3)c(C)sc2n1)c1ccc(F)cc1`, the EC50 at Glutamate receptor 2 [1] came out at 33.8 µM; in data set [4], 0.168 µM; at Glutamate receptor 2 [5], 4.5 µM. Also, the %max came to 75% at Glutamate receptor 2 [2], 144% in data set [3] and 11% on Glutamate receptor 2 [6]. Further, the efflux ratio in the data set with human MDR1 (P-gp) was determined as 1.2.
`Cc1sc2nc(Cn3nc(C(F)(F)F)cc3Cl)cc(=O)n2c1[C@@H]1C[C@H]1C#N`: the EC50 is 0.702 µM on Glutamate receptor 2 [1], 0.0295 µM in data set [4] and 0.073 µM on Glutamate receptor 2 [5]. Also, the %max on Glutamate receptor 2 [2] was 91%; in data set [3], 151%; on Glutamate receptor 2 [6] it was 93%. In addition, the efflux ratio with human MDR1 (P-gp) was 5.3.
On to `CCN(Cc1cc(=O)n2c(C(=O)NC)c(C)sc2n1)c1ccc(F)cc1`, for which the %max at Glutamate receptor 2 [2] was 18%; in data set [3], 185%; on Glutamate receptor 2 [6], 38%. In data set [4], the EC50 is 0.131 µM. The efflux ratio with human MDR1 (P-gp) turned out to be 9.8.
As for `CCNC(=O)c1c(C)sc2nc(Cn3ccc(C(F)(F)F)n3)cc(=O)n12`, the %max was 2% on Glutamate receptor 2 [2], 99% in data set [3] and 1% at Glutamate receptor 2 [6]. In data set [4], the EC50 worked out at 17 µM. The efflux ratio with human MDR1 (P-gp) came to 21.5.
Consider `Cc1sc2nc(Cc3cccc(C#N)c3F)cc(=O)n2c1C1CC1CO` (racemic), for which the EC50 on Glutamate receptor 2 [1] is 32.6 µM; in data set [4] it was 0.9 µM; on Glutamate receptor 2 [5], 1.1 µM. Moreover, the figures for the %max (on Glutamate receptor 2 [2]; in data set [3]; at Glutamate receptor 2 [6]) were 38%, 160% and 23%, respectively. Further, the efflux ratio with human MDR1 (P-gp) was found to be 3.6.
Consider `CCNC(=O)c1c(C)sc2nc(Cc3cc(C#N)ccc3Cl)cc(=O)n12`, for which the values for the %max (on Glutamate receptor 2 [2]; in data set [3]; on Glutamate receptor 2 [6]) were 1%, 94% and 0%, respectively. Besides, the EC50 in data set [4] stood at 12.9 µM. For the same compound, the efflux ratio with human MDR1 (P-gp) came out at 22.
As for `CCNC(=O)c1c(C)sc2nc(C(C)c3cccc(C(F)(F)F)c3F)cc(=O)n12` (racemic), the %max at Glutamate receptor 2 [2] worked out at 4%; in data set [3], 75%; at Glutamate receptor 2 [6], 8%. In addition, the EC50 in data set [4] came out at 3.1 µM. The efflux ratio with human MDR1 (P-gp) was 2.2.
For `CCNC(=O)c1c(C)sc2nc(Cc3cccc(C(F)(F)F)c3F)cc(=O)n12`, the EC50 at Glutamate receptor 2 [1] is 28.3 µM; in data set [4], 1.2 µM; at Glutamate receptor 2 [5] it was 29.4 µM. In addition, the values for the %max (on Glutamate receptor 2 [2]; in data set [3]; on Glutamate receptor 2 [6]) were 9%, 94% and 20%, respectively. For the same compound, the efflux ratio in the data set on human MDR1 (P-gp) is 1.8.
For `CCN(Cc1cc(=O)n2c(C3CC3)c(C)sc2n1)c1ccc(F)cc1`, the figures for the EC50 (at Glutamate receptor 2 [1]; in data set [4]; at Glutamate receptor 2 [5]) were 34 µM, 0.394 µM and 9.8 µM, respectively. Besides, the values for the %max (on Glutamate receptor 2 [2]; in data set [3]; on Glutamate receptor 2 [6]) were 35%, 168% and 31%, respectively. Besides, the efflux ratio in the data set on human MDR1 (P-gp) came to 0.8.
With `CCN(Cc1cc(=O)n2c(CCCO)c(C)sc2n1)c1ccc(F)cc1`, the EC50 at Glutamate receptor 2 [1] worked out at 33.2 µM; in data set [4], 0.183 µM; on Glutamate receptor 2 [5] it was 1.5 µM. For the same compound, the %max stood at 37% on Glutamate receptor 2 [2], 169% in data set [3] and 45% on Glutamate receptor 2 [6]. Also, in the data set on human MDR1 (P-gp), the efflux ratio was found to be 1.
Consider `CCNC(=O)c1c(C)sc2nc(Cn3nc(C(F)(F)F)cc3C)cc(=O)n12`, for which the results for the %max (on Glutamate receptor 2 [2]; in data set [3]; at Glutamate receptor 2 [6]) were 8%, 128% and 19%, respectively. Moreover, the EC50 in data set [4] turned out to be 4.9 µM. Further, the efflux ratio with human MDR1 (P-gp) turned out to be 33.
On to `CCNC(=O)c1c(C)sc2nc(Cn3nc(C(F)(F)F)cc3OCC(C)C)cc(=O)n12`, for which the %max on Glutamate receptor 2 [2] was determined as 3%; in data set [3] it was 60%; on Glutamate receptor 2 [6], 10%. The EC50 in data set [4] stood at 57.1 µM. In addition, the efflux ratio in the data set with human MDR1 (P-gp) turned out to be 3.7.
As for `CCN(Cc1cc(=O)n2c(-c3cncnc3)c(C)sc2n1)c1ccc(F)cc1`, the %max was 56% at Glutamate receptor 2 [2], 148% in data set [3] and 16% at Glutamate receptor 2 [6]. The EC50 in data set [4] turned out to be 0.137 µM; on Glutamate receptor 2 [5], 0.972 µM. Also, the efflux ratio in the data set with human MDR1 (P-gp) was 1.2.
Consider `CCNC(=O)c1c(C)sc2nc(CN(CC)c3ccc(F)cn3)cc(=O)n12`, for which the %max on Glutamate receptor 2 [2] is 6%; in data set [3], 170%; at Glutamate receptor 2 [6] it was 13%. In addition, the EC50 in data set [4] is 1.7 µM. The efflux ratio with human MDR1 (P-gp) stood at 22.
With `CCNC(=O)c1c(C)sc2nc(Cc3cccc(C#N)c3F)cc(=O)n12`, the %max on Glutamate receptor 2 [2] is 3%; in data set [3], 102%; on Glutamate receptor 2 [6], 3%. Moreover, the EC50 in data set [4] stood at 9.1 µM. For the same compound, the efflux ratio in the data set on human MDR1 (P-gp) was 3.1.
On to `CCNC(=O)c1c(C)sc2nc(Cc3cc(C#N)ccc3C3CC3)cc(=O)n12`, for which the values for the %max (on Glutamate receptor 2 [2]; in data set [3]; on Glutamate receptor 2 [6]) were 2%, 102% and 2%, respectively. The EC50 in data set [4] was 17.5 µM. Further, in the data set on human MDR1 (P-gp), the efflux ratio came out at 44.
With `CCNC(=O)c1c(C)sc2nc(CN(C)c3ccc(F)cc3)cc(=O)n12`, the figures for the %max (at Glutamate receptor 2 [2]; in data set [3]; on Glutamate receptor 2 [6]) were 2%, 159% and 2%, respectively. Also, in data set [4], the EC50 was 0.434 µM. The efflux ratio with human MDR1 (P-gp) is 8.6.
With `CCN(Cc1cc(=O)n2c(C(C)C)c(C)sc2n1)c1ccc(F)cc1`, the figures for the concentration giving a half-maximal response (EC50) (at Glutamate receptor 2 [1]; in data set [4]) were 34.4 µM and 0.685 µM, respectively. Moreover, the %max at Glutamate receptor 2 [2] was found to be 15%; in data set [3] it was 129%; at Glutamate receptor 2 [6], 1%. Further, in the data set on human MDR1 (P-gp), the efflux ratio amounted to 1.3.
`CCCN(Cc1cc(=O)n2c(C(=O)NCC)c(C)sc2n1)c1ccc(F)cc1`: the %max was 5% on Glutamate receptor 2 [2], 171% in data set [3] and 32% at Glutamate receptor 2 [6]. In addition, the results for the EC50 (in data set [4]; at Glutamate receptor 2 [5]) were 0.132 µM and 48.7 µM, respectively. For the same compound, the efflux ratio with human MDR1 (P-gp) worked out at 12.6.
For the compound `CCN(Cc1cc(=O)n2c(C3CCC3)c(C)sc2n1)c1ccc(F)cc1`, the EC50 at Glutamate receptor 2 [1] came out at 35.9 µM; in data set [4], 2.6 µM; at Glutamate receptor 2 [5] it was 8.6 µM. Also, the %max at Glutamate receptor 2 [2] stood at 38%; in data set [3], 122%; at Glutamate receptor 2 [6], 20%.
As for `CCNC(=O)c1c(C)sc2nc(CNc3ccc(F)cc3)cc(=O)n12`, the %max at Glutamate receptor 2 [2] is 8%; in data set [3], 123%; at Glutamate receptor 2 [6], 19%. Moreover, in data set [4], the EC50 was 7 µM. For the same compound, the efflux ratio in the data set on human MDR1 (P-gp) was found to be 5.8.
Regarding `CCNC(=O)c1c(C)sc2nc(Cn3nc(C(F)(F)F)cc3C3CC3)cc(=O)n12`, the %max at Glutamate receptor 2 [2] was found to be 54%; in data set [3], 147%; on Glutamate receptor 2 [6] it was 60%. For the same compound, the values for the EC50 (in data set [4]; on Glutamate receptor 2 [5]) were 0.536 µM and 6.4 µM, respectively. In the data set on human MDR1 (P-gp), the efflux ratio was determined as 2.2.
Regarding `CCNC(=O)c1c(C)sc2nc(Cn3nc(C(F)(F)F)cc3OCC)cc(=O)n12`, the %max was 32% on Glutamate receptor 2 [2], 144% in data set [3] and 43% on Glutamate receptor 2 [6]. Besides, the EC50 in data set [4] is 0.414 µM; on Glutamate receptor 2 [5] it was 9.1 µM. In addition, the efflux ratio with human MDR1 (P-gp) came to 57.
Take `CCNC(=O)c1c(C)sc2nc(Cc3cccc(C(F)(F)F)c3)cc(=O)n12`: the %max on Glutamate receptor 2 [2] was 18%; in data set [3], 113%; at Glutamate receptor 2 [6] it was 21%. For the same compound, the EC50 in data set [4] stood at 1.9 µM; on Glutamate receptor 2 [5] it was 66.2 µM. In the data set with human MDR1 (P-gp), the efflux ratio stood at 20.
